Results collected from several papers.
Compare with care: the assays were run in different laboratories.
Effect on: enzyme activity
Action: inhibitor
CDK2 with cyclin E: Cyclin-dependent kinase 2, with cyclin E (CDK2, Homo sapiens, UniProt P24941)
CDK2 with cyclin A: Cyclin-dependent kinase 2, with cyclin A (CDK2, Homo sapiens, UniProt P24941)
CDK2 with cyclin E2: Cyclin-dependent kinase 2, with cyclin E2 (CDK2, Homo sapiens, UniProt P24941)

| SMILES | target | test | setting | remaining activity |
| --- | --- | --- | --- | --- |
| O=C(Nc1cnn(-c2csc(C(=O)NC3COC3)c2)c1)Nc1c(F)cccc1Cl | CDK2 with cyclin E | – | 5 µM | 94.6% |
| Cc1ccc(Nc2nccc(N(C)c3ccc4c(C)n(C)nc4c3)n2)cc1S(N)(=O)=O | CDK2 with cyclin A | – | 0.5 µM | 96.1% |
| COc1cc(Cl)c(C(=O)N[C@@H](CN[C@H]2CC[C@@H](N)CC2)Cc2ccc(C#N)cc2)cc1-c1ccc(CN[C@H](C)c2ccc(C)cc2)o1 | CDK2 with cyclin A | – | 1 µM | 96% |
| CC(C)(C)c1nc(-c2cccc(NS(=O)(=O)c3c(F)cccc3F)c2F)c(-c2ccnc(N)n2)s1 | Cyclin-dependent kinase 2, with cyclin E1 (CDK2, Homo sapiens, UniProt P24941) | radiometric | 1 µM | 90% |
| Nc1nc(NC2CCCCC2)sc1C(=O)c1ccccc1 | CDK2 with cyclin A | – | 10 µM | 5% |
| Oc1cccc(-c2nc(N3CCOCC3)c3oc4ncccc4c3n2)c1 | CDK2 with cyclin A | – | 10 µM | 94% |
| Cc1cnc(NC2CCOCC2)nc1-n1cnc(C(=O)NC(CN)c2cc(F)cc(Cl)c2)c1 (stereo not drawn) | CDK2 with cyclin A | radiometric | 1 µM | 3% |
| CC(C)(O)[C@H]1CC[C@H](Nc2ccc3ncc(-c4cccc(C(F)(F)F)c4)n3n2)CC1 | CDK2 with cyclin E | – | 1 µM | 91.1% |
| Cc1sc(C(=O)NC2COC2)cc1-n1cc(NC(=O)Nc2c(F)cccc2Cl)cn1 | CDK2 with cyclin E2 | – | 10 µM | 90.8% |
| CC(C)(C)c1nc2c(s1)c1nc(N)ncc1c1ccc(NS(=O)(=O)c3c(F)cccc3F)c(F)c12 | Cyclin-dependent kinase 2, with cyclin A2 (CDK2, Homo sapiens, UniProt P24941) | radiometric | 1 µM | 70% |
| O=C(Nc1cnn(-c2csc(C(=O)NC3COC3)c2)c1)Nc1ccccc1Cl | CDK2 with cyclin E2 | – | 5 µM | 107% |
| COc1cc(Nc2cnc(C#N)c(O[C@H](C)CN(C)C)n2)ncc1-c1cnn(C)c1 | CDK2 with cyclin A | radiometric | 1 µM | 114% |
